Series [1] is described as follows: Aqueous solubility of the compound in Britton-Robinson buffer at pH 6.5 measured after 2 days by saturation shake flask based UV-vis spectroscopy. Format: physicochemical. Summed up: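 Shake-flask method: saturated solutions formed by stirring 2 days in Britton–Robinson buffer (pH 6.5), then filtered through a 0.2 μm pore syringe filter and quantified by UV–vis. Piroxicam served as a repeated control.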

The target in series [2] is T1, Macrophage migration inhibitory factor (Homo sapiens, UniProt P14174).
T1 sequence (P14174 whole entry): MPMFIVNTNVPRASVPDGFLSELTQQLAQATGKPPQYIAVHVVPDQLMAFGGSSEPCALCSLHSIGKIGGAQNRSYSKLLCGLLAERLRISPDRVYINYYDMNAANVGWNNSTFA
Put plainly: Inhibition of recombinant human MIF tautomerase activity expressed in Escherichia coli assessed as borate-enol complex formation using 4-hydroxyphenyl pyruvic acid as substrate preincubated for 20 mins followed by substrate addition measured for 175 sec by spectrophotometric analysis.

Series [3] is described as follows: Equilibrium solubility of the compound in Britton-Robinson buffer stirred for 6 hrs followed by sedimentation for 18 hrs by saturation shake flask based UV-vis spectroscopy. Format: physicochemical.

Structures are written as SMILES. In brackets after ≈: the same amount, converted by molar mass.

The term solubility (thermodynamic) denotes the concentration in solution at equilibrium with solid. As a reminder, the Ki is a dissociation constant, usually derived from enzyme kinetics or from competition with a known ligand.

Turning to `Oc1ccc(-n2cc(-c3ccc4cc(OCC5CCCCO5)ccc4n3)nn2)cc1` (stereo not drawn), the thermodynamic solubility at 48 h in series [1] came to 3.4 µg/mL (≈ 8.45 µM). Further, the Ki in series [2] was found to be 270 nM.

For `NCCOCCOc1ccc2nc(-c3cn(-c4ccc(O)c(F)c4)nn3)ccc2c1.O=C(O)C(F)(F)F`, in series [1], the thermodynamic solubility at 48 h is 9.1 µg/mL.

As for `COCCOCCOc1ccc2nc(-c3cn(-c4ccc(O)cc4)nn3)ccc2c1`, the solubility (thermodynamic) at 48 h in series [1] is 2.4 µg/mL (≈ 5.9 µM). Besides, the Ki in series [2] turned out to be 147 nM.

Molecule `CN1C(C(=O)Nc2ccccn2)=C(O)c2ccccc2S1(=O)=O` [PIROXICAM] displayed a thermodynamic solubility at 6 h in series [3] of 6.36 µg/mL (≈ 19.2 µM). The same molecule gave a solubility (thermodynamic) at 48 h in series [1] of 6.5 µg/mL (≈ 19.6 µM).

In series [1], `O=C(O)CCCOc1ccc2nc(-c3cn(-c4ccc(O)c(F)c4)nn3)ccc2c1` returned a solubility (thermodynamic) at 48 h of 19.2 µg/mL (≈ 47 µM).

`Oc1ccc(-n2cc(-c3ccc4cc(OCCOCCN5CCOCC5)ccc4n3)nn2)cc1F`: the solubility (thermodynamic) at 48 h in series [1] amounted to 27.2 µg/mL (≈ 56.7 µM).

In series [1], `O=C(O)c1cccc(Oc2cccc3nc(-c4cn(-c5ccc(O)c(F)c5)nn4)ccc23)c1` displayed a solubility (thermodynamic) at 48 h of 47.2 µg/mL (≈ 107 µM).

As for `COCCOc1cccc(Oc2cccc3nc(-c4cn(-c5ccc(O)c(F)c5)nn4)ccc23)c1`, the thermodynamic solubility at 48 h in series [1] is 6.1 µg/mL (≈ 12.9 µM). In series [2], the Ki amounted to 24 nM.

The molecule `O=C(O)COc1ccc2nc(-c3cn(-c4ccc(O)cc4)nn3)ccc2c1` had a solubility (thermodynamic) at 48 h in series [1] of 365 µg/mL (≈ 1010 µM).

In series [1], `NCCOc1ccc2nc(-c3cn(-c4ccc(O)cc4)nn3)ccc2c1.O=C(O)C(F)(F)F` gave a solubility (thermodynamic) at 48 h of 3.7 µg/mL.

`Oc1ccc(-n2cc(-c3ccc4ccccc4n3)nn2)cc1` yielded a solubility (thermodynamic) at 48 h in series [1] of 2.2 µg/mL (≈ 7.63 µM).

Take `O=C(O)COCCOc1ccc2nc(-c3cn(-c4ccc(O)c(F)c4)nn3)ccc2c1`: the thermodynamic solubility at 48 h in series [1] stood at 867 µg/mL (≈ 2040 µM). Moreover, in series [2], the Ki turned out to be 37 nM.

`OCCOc1ccc2nc(-c3cn(-c4ccc(O)cc4)nn3)ccc2c1` came in with a thermodynamic solubility at 48 h in series [1] of 2.6 µg/mL (≈ 7.46 µM).

`O=C(O)COc1ccc2nc(-c3cn(-c4ccc(O)c(F)c4)nn3)ccc2c1` displayed a thermodynamic solubility at 48 h in series [1] of 37 µg/mL (≈ 97.3 µM).

With `COCCOc1ccc2nc(-c3cn(-c4ccc(O)cc4)nn3)ccc2c1`, the solubility (thermodynamic) at 48 h in series [1] lay in the range of 3.6 to 4 µg/mL (≈ 9.93 to 11 µM).

For the molecule `O=C(O)COc1ccc2nc(-c3cn(-c4ccccc4)nn3)ccc2c1`, the thermodynamic solubility at 48 h in series [1] came out at 1050 µg/mL (≈ 3020 µM). Besides, the Ki in series [2] turned out to be 1370 nM.

Take `NCCOCCOc1ccc2nc(-c3cn(-c4ccc(O)cc4)nn3)ccc2c1.O=C(O)C(F)(F)F`: the solubility (thermodynamic) at 48 h in series [1] amounted to 13.9 µg/mL.

Values taken from ChEMBL document CHEMBL3870363, “Systematic Study of Effects of Structural Modifications on the Aqueous Solubility of Drug-like Molecules” (ACS Med Chem Lett, 2017).
